In ChEMBL document CHEMBL1828500, “Synthesis and biological evaluation of dihydroindeno and indeno [1,2-e] [1,2,4]triazolo [3,4-b] [1,3,4]thiadiazines as antimicrobial agents” (2011):
≈ marks a conversion by molar mass, not a printed value.

Legend:
Type in all cases: functional
Bacillus subtilis [1] = assay: Antibacterial activity against Bacillus subtilis MTCC 121 at 2 mg/ml after 24 hrs by agar well diffusion method; conditions: MTCC 121, 24 h, read-out: DIZ
Summary of the method: (§1)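 Cultures adjusted to 0.5 McFarland and left 15 min on agar for adsorption. 8 mm wells bored and loaded with compound at 2.0 mg/mL in DMSO. Incubated 37 °C for 24 h. Growth-inhibition zone diameter (mm) read with a zone scale and reported as the average. DMSO served as negative control and ciprofloxacin as positive control.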

Escherichia coli [2] = assay: Antibacterial activity against Escherichia coli MTCC 1652 at 2 mg/ml after 24 hrs by agar well diffusion method; conditions: MTCC 1652, 24 h, read-out: DIZ; summary of the method: as §1
Staphylococcus aureus [3] = assay: Antibacterial activity against Staphylococcus aureus MTCC 96 after 24 hrs by agar well diffusion method; conditions: MTCC 96, 24 h
Summary of the method: (§2)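 MIC by modified agar well diffusion. Two-fold serial dilutions (DMSO stock diluted in sterile distilled water), range 256 to 0.5, placed in wells in triplicate. Agar was pre-seeded with 100 standardized inoculum at 10⁶ cfu/mL. Incubated aerobically at 37 °C for 24 h. MIC taken as lowest concentration giving a clear zone, i.e. complete growth inhibition.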

Pseudomonas aeruginosa [4] = assay: Antibacterial activity against Pseudomonas aeruginosa MTCC 741 after 24 hrs by agar well diffusion method; conditions: MTCC 741, 24 h; summary of the method: as §2
Bacillus subtilis [5] = assay: Antibacterial activity against Bacillus subtilis MTCC 121 after 24 hrs by agar well diffusion method; conditions: MTCC 121, 24 h; summary of the method: as §2
Escherichia coli [6] = assay: Antibacterial activity against Escherichia coli MTCC 1652 after 24 hrs by agar well diffusion method; conditions: MTCC 1652, 24 h; summary of the method: as §2
Staphylococcus aureus [7] = assay: Antibacterial activity against Staphylococcus aureus MTCC 96 at 2 mg/ml after 24 hrs by agar well diffusion method; conditions: MTCC 96, 24 h, read-out: DIZ; summary of the method: as §1
Aspergillus niger = assay: Antifungal activity against Aspergillus niger assessed as inhibition of mycelial growth at 4 mg/ml after 7 days; conditions: 168 h, read-out: GI
Summary of the method: (§3)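 Poisoned food method. Molds grown on Sabouraud dextrose agar at 25 °C for 7 days to provide inocula. Molten SDA (45 °C) dosed with compound at 4.0 mg/mL in DMSO, then solidified. 8 mm fungal plugs from colony margins placed centrally. Incubated 25 °C for 7 days, in triplicate. % mycelial growth inhibition calculated from colony diameters versus DMSO control. Fluconazole served as positive control.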

Pseudomonas aeruginosa [8] = assay: Antibacterial activity against Pseudomonas aeruginosa MTCC 741 at 2 mg/ml after 24 hrs by agar well diffusion method; conditions: MTCC 741, 24 h, read-out: DIZ; summary of the method: as §1
Aspergillus flavus = assay: Antifungal activity against Aspergillus flavus assessed as inhibition of mycelial growth at 4 mg/ml after 7 days; conditions: 168 h, read-out: GI; summary of the method: as §3
Penicillium sp. = assay: Antifungal activity against Penicillium sp. assessed as inhibition of mycelial growth at 4 mg/ml after 7 days; conditions: 168 h, read-out: GI; summary of the method: as §3

Q: How did the zone of inhibition at 2000 µg/mL (Bacillus subtilis [1]) turn out when `Cc1cccc2c1CC1Sc3nnc(C)n3N=C21` (stereo not drawn) was run?
A: 31.3 mm

Q: What about the zone of inhibition at 2000 µg/mL (Escherichia coli [2]) of the same compound?
A: 20.6 mm

Q: And the MIC (Staphylococcus aureus [3])?
A: 8 µg/mL (≈ 31.2 µM)

Q: What about the MIC (Pseudomonas aeruginosa [4]) of the same compound?
A: 64 µg/mL (≈ 250 µM)

Q: What about the MIC (Bacillus subtilis [5]) of the same compound?
A: 2 µg/mL (≈ 7.8 µM)

Q: What about the MIC (Escherichia coli [6]) of the same compound?
A: 64 µg/mL (≈ 250 µM)

Q: And the zone of inhibition at 2000 µg/mL (Staphylococcus aureus [7])?
A: 27.6 mm

Q: And the inhibition of growth at 4000 µg/mL (Aspergillus niger)?
A: 67.7%

Q: And the zone of inhibition at 2000 µg/mL (Pseudomonas aeruginosa [8])?
A: 18.6 mm

Q: And the inhibition of growth at 4000 µg/mL (Aspergillus flavus)?
A: 68.8%

Q: What about the inhibition of growth at 4000 µg/mL (Penicillium sp.) of the same compound?
A: 67.7%

Q: For `CC(C)c1nnc2n1N=C1c3ccccc3CC1S2` (stereo not drawn), which zone of inhibition at 2000 µg/mL (Bacillus subtilis [1]) is on record?
A: 24.6 mm

Q: And the zone of inhibition at 2000 µg/mL (Escherichia coli [2])?
A: 20.6 mm

Q: What about the MIC (Staphylococcus aureus [3]) of the same compound?
A: 4 µg/mL (≈ 14.8 µM)

Q: And the MIC (Pseudomonas aeruginosa [4])?
A: 32 µg/mL (≈ 118 µM)

Q: What about the MIC (Bacillus subtilis [5]) of the same compound?
A: 16 µg/mL (≈ 59.2 µM)

Q: What about the MIC (Escherichia coli [6]) of the same compound?
A: 64 µg/mL (≈ 237 µM)

Q: And the zone of inhibition at 2000 µg/mL (Staphylococcus aureus [7])?
A: 28.6 mm

Q: And the inhibition of growth at 4000 µg/mL (Aspergillus niger)?
A: 53.3%

Q: And the zone of inhibition at 2000 µg/mL (Pseudomonas aeruginosa [8])?
A: 19.3 mm

Q: And the inhibition of growth at 4000 µg/mL (Aspergillus flavus)?
A: 51.1%

Q: And the inhibition of growth at 4000 µg/mL (Penicillium sp.)?
A: 51.1%

Q: How did the zone of inhibition at 2000 µg/mL (Bacillus subtilis [1]) turn out when `Cc1cccc2c1CC1Sc3nnc(-c4ccccc4)n3N=C21` (stereo not drawn) was run?
A: 21.6 mm

Q: And the zone of inhibition at 2000 µg/mL (Escherichia coli [2])?
A: 17.3 mm

Q: And the MIC (Staphylococcus aureus [3])?
A: 32 µg/mL (≈ 101 µM)

Q: What about the MIC (Pseudomonas aeruginosa [4]) of the same compound?
A: 128 µg/mL (≈ 402 µM)

Q: What about the MIC (Bacillus subtilis [5]) of the same compound?
A: 32 µg/mL (≈ 101 µM)

Q: And the MIC (Escherichia coli [6])?
A: 128 µg/mL (≈ 402 µM)

Q: What about the zone of inhibition at 2000 µg/mL (Staphylococcus aureus [7]) of the same compound?
A: 22.3 mm

Q: And the inhibition of growth at 4000 µg/mL (Aspergillus niger)?
A: 55.5%

Q: And the zone of inhibition at 2000 µg/mL (Pseudomonas aeruginosa [8])?
A: 15.6 mm

Q: What about the inhibition of growth at 4000 µg/mL (Aspergillus flavus) of the same compound?
A: 58.8%

Q: What about the inhibition of growth at 4000 µg/mL (Penicillium sp.) of the same compound?
A: 60%
